Published values pooled from the literature.
Protocols differ between the studies behind these lines.

SMILES	assay	system	setting	endpoint	result
CC[C@H](C)CCCCC(=O)N[C@@H](CCN)C(=O)N[C@H](C(=O)N[C@@H](CCN)C(=O)N[C@H]1CCNC(=O)[C@H]([C@@H](C)O)NC(=O)[C@H](CCN)NC(=O)[C@H](CCN)NC(=O)[C@H](CC(C)C)NC(=O)[C@@H](CC(C)C)NC(=O)[C@H](CCN)NC1=O)[C@@H](C)O	–	male Sprague-Dawley rat, plasma	intravenous, 5 mg/kg	C0	15400 ng/mL
C#Cc1nc(C(=O)N2CCC(NC(=O)c3cnc(-c4ccccc4)s3)(c3nc4ccccc4n3C)CC2)cs1	metabolic stability	mouse, liver microsomes	–	half-life	~20 min
CN1CCC[C@H]1c1cccnc1	–	rat, plasma	intravenous, 0.1 mg/kg	half-life	68 min
Cc1[nH]c(C)c(S(=O)(=O)Nc2ccc(S(F)(F)(F)(F)F)cc2)c1C(=O)N1CCC(F)(F)C1	metabolic stability	mouse, liver microsomes	–	half-life	20 min
Cc1ccc2cc(N3CCC4(O)C(=O)c5cc(C)c(C)cc5N=C34)ccc2n1 (stereo not shown)	–	rat, plasma	intravenous, 2 mg/kg	half-life	186 min
CC(=O)c1c(C)c2cnc(Nc3ccc(C4CCN(CCS(C)(=O)=O)CC4)cn3)nc2n(C2CCCC2)c1=O	metabolic stability	mouse, liver microsomes	–	half-life	72.2 min
O=c1c2cc(Cl)c(CO)cc2[nH]c(=S)n1Cc1cncnc1	metabolic stability	mouse, liver microsomes	1 µM, pH 7.4	half-life	57.9 min
Cc1[nH]c(C)c(S(=O)(=O)Nc2ccc(S(=O)(=O)F)c(Cl)c2)c1C(=O)N1CCC(F)(F)C1	metabolic stability	mouse, liver microsomes	–	half-life	32 min
Cl.Cn1c(=O)n(CCCCN2CCC3(CC2)OCc2ccccc23)c2ccccc21	–	male Sprague-Dawley rat, plasma	intravenous, 10 mg/kg	half-life	216 min
CC(C)CC(=O)OC[C@H]1O[C@@](C#N)(c2ccc3c(N)ncnn23)[C@H](O)[C@@H]1O	metabolic stability	mouse, hepatocytes	5 µM	half-life	< 4.36 min
